Source: ChEMBL document CHEMBL1158813, “Diastereomeric quinolinone alkaloids from the marine-derived fungus Penicillium janczewskii” (2005)

Legend:
Type in all cases: functional
Details in all cases: read-out: Activity
[1] = test system: SK-OV-3; experiment: Cytotoxicity against human SKOV3 cells assessed as cell viability at 10 ug/mL by SRB assay
Summary of the method: (§1)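 SRB assay. Cells were plated at 5000–10 000 cells/well, depending on doubling time, and grown 24 h before compound addition. Compounds were dissolved in MeOH or DMSO and tested at 1 µg per 100 µL well (10 µg/mL) in complete medium for 48 h. Cells were fixed with cold TCA for 30 min on ice, at 10% final for adherent cells and 16% for suspension cells. Plates were stained with 0.4% SRB in 1% acetic acid for 10 min at room temperature, dye was solubilized in 10 mM Tris/KOH pH 10.5, and A550 was read.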

[2] = test system: DU-145; experiment: Cytotoxicity against human DU145 cells assessed as cell viability at 10 ug/mL by SRB assay; summary of the method: as §1
[3] = test system: HT-29; experiment: Cytotoxicity against human HT-29 cells assessed as cell viability at 10 ug/mL by SRB assay; summary of the method: as §1
[4] = test system: CAKI-1; experiment: Cytotoxicity against human Caki1 cells assessed as cell viability at 10 ug/mL by SRB assay; summary of the method: as §1
[5] = test system: MDA-MB-231; experiment: Cytotoxicity against human MDA-MB-231 cells assessed as cell viability at 10 ug/mL by SRB assay; summary of the method: as §1
[6] = test system: A549; experiment: Cytotoxicity against human A549 cells assessed as cell viability at 10 ug/mL by SRB assay; summary of the method: as §1
[7] = test system: SK-MEL-2; experiment: Cytotoxicity against human SK-MEL-2 cells assessed as cell viability at 10 ug/mL by SRB assay; summary of the method: as §1
[8] = test system: K562; experiment: Cytotoxicity against human K562 cells assessed as cell viability at 10 ug/mL by SRB assay; summary of the method: as §1

Q: How did the viability at 10 µg/mL [1] turn out when COc1ccc([C@@]2(O)c3ccccc3NC(=O)[C@@H]2O)cc1 was run?
A: 8.1%

Q: What about the viability at 10 µg/mL [2] of the same molecule?
A: 48.4%

Q: And the viability at 10 µg/mL [3]?
A: 32.8%

Q: What about the viability at 10 µg/mL [4] of the same molecule?
A: 65.1%

Q: What about the viability at 10 µg/mL [5] of the same molecule?
A: 31.8%

Q: What about the viability at 10 µg/mL [6] of the same molecule?
A: 56.8%

Q: And the viability at 10 µg/mL [7]?
A: 39%

Q: And the viability at 10 µg/mL [8]?
A: 36.6%

Q: Which viability at 10 µg/mL [1] does the source give for COc1ccc([C@@]2(O)c3ccccc3NC(=O)[C@H]2O)cc1 here?
A: 44.6%

Q: And the viability at 10 µg/mL [2]?
A: 50.6%

Q: What about the viability at 10 µg/mL [3] of the same molecule?
A: 58.8%

Q: What about the viability at 10 µg/mL [4] of the same molecule?
A: 80.3%

Q: What about the viability at 10 µg/mL [5] of the same molecule?
A: 52.9%

Q: What about the viability at 10 µg/mL [6] of the same molecule?
A: 56.3%

Q: And the viability at 10 µg/mL [7]?
A: 55.2%

Q: What about the viability at 10 µg/mL [8] of the same molecule?
A: 52.4%

Q: Which viability at 10 µg/mL [1] does the source give for COc1ccc([C@@]2(O)c3c(ccc(CC=C(C)C)c3O)NC(=O)[C@@H]2OC)cc1 [PENIPREQUINOLONE] here?
A: 20.2%

Q: And the viability at 10 µg/mL [2]?
A: 30.8%

Q: And the viability at 10 µg/mL [3]?
A: 4%

Q: And the viability at 10 µg/mL [5]?
A: 8.4%
